# Experimental data published in ChEMBL document CHEMBL1136272, “Development of a presynaptic 5-HT1A antagonist” (Bioorg Med Chem Lett, 2003).
# Tested on: Rattus norvegicus
# Test: Social interaction time determined in vivo in rat at 0.1 + 1 mg/kg of ip administration
# Type: functional
# Conditions: route intraperitoneal
# Summary of the method: (§1)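 Rat social interaction paradigm with total motor activity counts recorded in the same session. All compounds were given ip, with a saline-treated control group. Combination arms gave a 0.1 mg/kg agent together with a second agent at 1 mg/kg, both ip. Social interaction time (s) and motor counts are reported as mean ± SEM, with significance tested against saline control.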
row,Compound,Time
1,COc1cccc(CN2CCN(C3CCC(O)(c4ccc5c(c4)OCO5)CC3)CC2)c1.OC1(c2ccc3c(c2)OCO3)CCC(N2CCN(Cc3ccccc3)CC2)CC1 (stereo unspecified),53 s
2,COc1cccc(CN2CCN(C3CCC(O)(c4ccc5c(c4)OCO5)CC3)CC2)c1.OC(CCCN1CCN(c2ncc(F)cn2)CC1)c1ccc(F)cc1 (stereo unspecified),49 s
3,COc1cccc(CN2CCN(C3CCC(O)(c4ccc5c(c4)OCO5)CC3)CC2)c1.O=C1CC2(CCCC2)CC(=O)N1CCCCN1CCN(c2ncccn2)CC1 (stereo unspecified),51 s

# Tested on: Rattus norvegicus
# Test: In vivo motor activity determined in rat at 0.1 + 1 mg/kg of ip administration
# Type: functional
# Conditions: route intraperitoneal
# Summary of the method: as §1
row,Compound,Motor activity
1,COc1cccc(CN2CCN(C3CCC(O)(c4ccc5c(c4)OCO5)CC3)CC2)c1.OC1(c2ccc3c(c2)OCO3)CCC(N2CCN(Cc3ccccc3)CC2)CC1 (stereo unspecified),5100 Counts
2,COc1cccc(CN2CCN(C3CCC(O)(c4ccc5c(c4)OCO5)CC3)CC2)c1.OC(CCCN1CCN(c2ncc(F)cn2)CC1)c1ccc(F)cc1 (stereo unspecified),5400 Counts
3,COc1cccc(CN2CCN(C3CCC(O)(c4ccc5c(c4)OCO5)CC3)CC2)c1.O=C1CC2(CCCC2)CC(=O)N1CCCCN1CCN(c2ncccn2)CC1 (stereo unspecified),4600 Counts

# Tested on: Rattus norvegicus
# Test: Social interaction time determined in vivo rat at 0.1 mg/kg of ip administration
# Type: functional
# Conditions: route intraperitoneal
# Summary of the method: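 Rats dosed i.p. against a saline-treated control group. Social interaction time (s) and total motor activity (counts) were recorded in the same social-interaction session and reported as mean ± SEM, with significance tested against saline control.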
row,Compound,Time
1,OC(CCCN1CCN(c2ncc(F)cn2)CC1)c1ccc(F)cc1 (stereo unspecified) [BMY-14802],123 s
2,O=C1CC2(CCCC2)CC(=O)N1CCCCN1CCN(c2ncccn2)CC1 [BUSPIRONE],125 s

# Tested on: Rattus norvegicus
# Test: In vivo motor activity determined in rat at 0.1 mg/kg of ip administration
# Type: functional
# Conditions: route intraperitoneal
# Summary of the method: as §1
row,Compound,Motor activity
1,OC(CCCN1CCN(c2ncc(F)cn2)CC1)c1ccc(F)cc1 (stereo unspecified) [BMY-14802],6800 Counts
2,O=C1CC2(CCCC2)CC(=O)N1CCCCN1CCN(c2ncccn2)CC1 [BUSPIRONE],6700 Counts

# Biological target: T1, 5-hydroxytryptamine receptor 1A (Rattus norvegicus, UniProt P19327)
# T1 sequence (P19327 whole entry): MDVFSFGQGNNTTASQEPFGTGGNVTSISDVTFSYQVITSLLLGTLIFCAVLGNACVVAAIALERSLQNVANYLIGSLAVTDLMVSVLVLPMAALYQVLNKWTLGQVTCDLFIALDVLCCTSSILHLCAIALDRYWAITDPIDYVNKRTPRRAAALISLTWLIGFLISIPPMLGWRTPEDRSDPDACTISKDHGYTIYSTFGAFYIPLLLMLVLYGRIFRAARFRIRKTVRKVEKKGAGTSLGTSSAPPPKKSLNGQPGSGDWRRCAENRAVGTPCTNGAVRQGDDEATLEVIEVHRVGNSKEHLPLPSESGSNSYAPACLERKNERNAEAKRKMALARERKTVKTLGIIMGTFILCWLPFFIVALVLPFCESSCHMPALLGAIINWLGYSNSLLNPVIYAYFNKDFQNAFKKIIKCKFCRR
# Test: Inhibition of the 5-hydroxytryptamine 1A receptor in rat dorsal raphe
# Conditions: not given
row,Compound,IC50
1,OC1(c2ccc3c(c2)OCO3)CCC(N2CCN(Cc3cc(F)cc(F)c3)CC2)CC1 (stereo unspecified),21 nM
2,COc1ccc(C2(O)CCC(N3CCN(Cc4ccccc4)CC3)CC2)cc1 (stereo unspecified),50 nM
3,OC1(c2ccc3c(c2)OCO3)CCC(N2CCN(Cc3cccc(F)c3)CC2)CC1 (stereo unspecified),13 nM
4,COc1cccc(C2(O)CCC(N3CCN(Cc4ccccc4)CC3)CC2)c1 (stereo unspecified),50 nM
5,OC1(c2ccc3c(c2)OCO3)CCC(N2CCN(Cc3cccc(Cl)c3)CC2)CC1 (stereo unspecified),6 nM
6,OC1(c2ccc3c(c2)OCO3)CCC(N2CCN(Cc3ccccc3F)CC2)CC1 (stereo unspecified),10 nM
7,COc1ccccc1CN1CCN(C2CCC(O)(c3ccc4c(c3)OCO4)CC2)CC1 (stereo unspecified),43 nM
8,OC1(c2ccc3c(c2)OCO3)CCC(N2CCN(Cc3cc(F)ccc3F)CC2)CC1 (stereo unspecified),2.6 nM
9,OC1(c2ccc3c(c2)OCO3)CCC(N2CCN(Cc3ccccc3Br)CC2)CC1 (stereo unspecified),1.2 nM
10,COc1ccc(F)c(CN2CCN(C3CCC(O)(c4ccc5c(c4)OCO5)CC3)CC2)c1 (stereo unspecified),0.75 nM
11,OC1(c2ccc3c(c2)OCO3)CCC(N2CCN(Cc3ccc(Cl)cc3)CC2)CC1 (stereo unspecified),79 nM
12,COc1ccccc1C1(O)CCC(N2CCN(Cc3ccccc3)CC2)CC1 (stereo unspecified),60 nM
13,COc1ccc(CN2CCN(C3CCC(O)(c4ccc5c(c4)OCO5)CC3)CC2)cc1 (stereo unspecified),380 nM
14,COc1cccc(CN2CCN(C3CCC(O)(c4ccc5c(c4)OCO5)CC3)CC2)c1F (stereo unspecified),19 nM
15,OC1(c2ccccc2)CCC(N2CCN(Cc3ccccc3)CC2)CC1 (stereo unspecified),460 nM
16,OC1(c2ccc(F)cc2)CCC(N2CCN(Cc3ccccc3)CC2)CC1 (stereo unspecified),260 nM

# Second part, the compound after the results:
row,IC50,Compound
1,2.8 nM,OC1(c2ccc3c(c2)OCO3)CCC(N2CCN(Cc3cccc(Br)c3)CC2)CC1 (stereo unspecified)
2,1.2 nM,OC1(c2ccc3c(c2)OCO3)CCC(N2CCN(Cc3ccccc3I)CC2)CC1 (stereo unspecified)
3,27 nM,OC1(c2ccc3c(c2)OCO3)CCC(N2CCN(Cc3ccc(F)cc3)CC2)CC1 (stereo unspecified)
4,140 nM,COc1ccc(C2(O)CCC(N3CCN(Cc4ccccc4)CC3)CC2)cc1OC (stereo unspecified)
5,34 nM,OC1(c2ccc3c(c2)OCO3)CCC(N2CCN(Cc3ccc(F)c(F)c3)CC2)CC1 (stereo unspecified)
6,1.9 nM,OC1(c2ccc3c(c2)OCO3)CCC(N2CCN(Cc3ccccc3Cl)CC2)CC1 (stereo unspecified)
7,110 nM,OC1(c2ccc3c(c2)OCO3)CCC(N2CCN(Cc3c(F)cccc3F)CC2)CC1 (stereo unspecified)
8,6.7 nM,CCOc1cccc(CN2CCN(C3CCC(O)(c4ccc5c(c4)OCO5)CC3)CC2)c1 (stereo unspecified)
9,57 nM,OC1(c2ccc3c(c2)OCO3)CCC(N2CCN(Cc3ccc(F)cc3F)CC2)CC1 (stereo unspecified)
10,17 nM,OC1(c2ccc3c(c2)OCO3)CCC(N2CCN(Cc3cccc(F)c3F)CC2)CC1 (stereo unspecified)
